Test system: A-375
Assay: Cytotoxicity against human A375 cells by MTT assay
Format: functional, cell-based
Conditions: not given
Outline: (§1)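 Cell lines were cultured in 96-well microtitre plates at 37 °C in humidified 5% CO₂. Compounds were dissolved in DMSO, at ≤2% (v/v) final in the growth medium. Viability was read by MTT staining, expressed relative to untreated cells.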

Structure (SMILES)	IC50
CC(C)Cn1c2ccccc2c2cc[n+](Cc3ccccc3)cc21	28.4 µM
CCCCCCn1c2ccccc2c2cc[n+](Cc3ccccc3)cc21	6.8 µM
CCCCCCCCn1c2ccccc2c2cc[n+](Cc3ccccc3)cc21	3.1 µM
Fc1ccc(Cn2c3ccccc3c3cc[n+](Cc4ccccc4)cc32)cc1	4.7 µM
Clc1cccc(Cn2c3ccccc3c3cc[n+](Cc4ccccc4)cc32)c1	7 µM
C[n+]1ccc2c3ccccc3n(CCCc3ccccc3)c2c1	41.5 µM
CC[n+]1ccc2c3ccccc3n(CCCc3ccccc3)c2c1	45.1 µM
CCCC[n+]1ccc2c3ccccc3n(CCCc3ccccc3)c2c1	12.2 µM
CCCCCC[n+]1ccc2c3ccccc3n(CCCc3ccccc3)c2c1	2.9 µM
CCCCCCCC[n+]1ccc2c3ccccc3n(CCCc3ccccc3)c2c1	< 2 µM
CCCCCCCCCC[n+]1ccc2c3ccccc3n(CCCc3ccccc3)c2c1	< 2 µM

Test system: SK-OV-3
Assay: Cytotoxicity against human SKOV3 cells by MTT assay
Format: functional, cell-based
Conditions: not given
Outline: as §1

Structure (SMILES)	IC50
CC(C)Cn1c2ccccc2c2cc[n+](Cc3ccccc3)cc21	27.7 µM
CCCCCCn1c2ccccc2c2cc[n+](Cc3ccccc3)cc21	7.3 µM
CCCCCCCCn1c2ccccc2c2cc[n+](Cc3ccccc3)cc21	3.2 µM
Fc1ccc(Cn2c3ccccc3c3cc[n+](Cc4ccccc4)cc32)cc1	10.5 µM
Clc1cccc(Cn2c3ccccc3c3cc[n+](Cc4ccccc4)cc32)c1	7.9 µM
C[n+]1ccc2c3ccccc3n(CCCc3ccccc3)c2c1	> 100 µM
CC[n+]1ccc2c3ccccc3n(CCCc3ccccc3)c2c1	> 100 µM
CCCC[n+]1ccc2c3ccccc3n(CCCc3ccccc3)c2c1	15.8 µM
CCCCCC[n+]1ccc2c3ccccc3n(CCCc3ccccc3)c2c1	< 2 µM
CCCCCCCC[n+]1ccc2c3ccccc3n(CCCc3ccccc3)c2c1	5.9 µM
CCCCCCCCCC[n+]1ccc2c3ccccc3n(CCCc3ccccc3)c2c1	57 µM

Test system: not listed separately
Assay: Cytotoxicity against mouse LLC cells by MTT assay
Format: functional, cell-based
Conditions: Lewis lung carcinoma
Outline: as §1

Structure (SMILES)	IC50
CC(C)Cn1c2ccccc2c2cc[n+](Cc3ccccc3)cc21	8000 nM
CCCCCCn1c2ccccc2c2cc[n+](Cc3ccccc3)cc21	< 2000 nM
CCCCCCCCn1c2ccccc2c2cc[n+](Cc3ccccc3)cc21	< 2000 nM
Fc1ccc(Cn2c3ccccc3c3cc[n+](Cc4ccccc4)cc32)cc1	< 2000 nM
Clc1cccc(Cn2c3ccccc3c3cc[n+](Cc4ccccc4)cc32)c1	< 2000 nM
C[n+]1ccc2c3ccccc3n(CCCc3ccccc3)c2c1	2400 nM
CC[n+]1ccc2c3ccccc3n(CCCc3ccccc3)c2c1	4300 nM
CCCC[n+]1ccc2c3ccccc3n(CCCc3ccccc3)c2c1	< 2000 nM
CCCCCC[n+]1ccc2c3ccccc3n(CCCc3ccccc3)c2c1	< 2000 nM
CCCCCCCC[n+]1ccc2c3ccccc3n(CCCc3ccccc3)c2c1	< 2000 nM
CCCCCCCCCC[n+]1ccc2c3ccccc3n(CCCc3ccccc3)c2c1	15700 nM

Test system: 769-P
Assay: Cytotoxicity against human 769-P cells by MTT assay
Format: functional, cell-based
Conditions: not given
Outline: as §1

Structure (SMILES)	IC50
CC(C)Cn1c2ccccc2c2cc[n+](Cc3ccccc3)cc21	11.6 µM
CCCCCCn1c2ccccc2c2cc[n+](Cc3ccccc3)cc21	2.7 µM
CCCCCCCCn1c2ccccc2c2cc[n+](Cc3ccccc3)cc21	< 2 µM
Fc1ccc(Cn2c3ccccc3c3cc[n+](Cc4ccccc4)cc32)cc1	6 µM
Clc1cccc(Cn2c3ccccc3c3cc[n+](Cc4ccccc4)cc32)c1	3.5 µM
C[n+]1ccc2c3ccccc3n(CCCc3ccccc3)c2c1	19.9 µM
CC[n+]1ccc2c3ccccc3n(CCCc3ccccc3)c2c1	34.2 µM
CCCC[n+]1ccc2c3ccccc3n(CCCc3ccccc3)c2c1	13.4 µM
CCCCCC[n+]1ccc2c3ccccc3n(CCCc3ccccc3)c2c1	2.5 µM
CCCCCCCC[n+]1ccc2c3ccccc3n(CCCc3ccccc3)c2c1	< 2 µM
CCCCCCCCCC[n+]1ccc2c3ccccc3n(CCCc3ccccc3)c2c1	< 2 µM

Test system: HepG2
Assay: Cytotoxicity against human HepG2 cells by MTT assay
Format: functional, cell-based
Conditions: not given
Outline: as §1

Structure (SMILES)	IC50
CC(C)Cn1c2ccccc2c2cc[n+](Cc3ccccc3)cc21	36.6 µM
CCCCCCn1c2ccccc2c2cc[n+](Cc3ccccc3)cc21	13.9 µM
CCCCCCCCn1c2ccccc2c2cc[n+](Cc3ccccc3)cc21	6.5 µM
Fc1ccc(Cn2c3ccccc3c3cc[n+](Cc4ccccc4)cc32)cc1	23.4 µM
Clc1cccc(Cn2c3ccccc3c3cc[n+](Cc4ccccc4)cc32)c1	16.5 µM
C[n+]1ccc2c3ccccc3n(CCCc3ccccc3)c2c1	90.8 µM
CC[n+]1ccc2c3ccccc3n(CCCc3ccccc3)c2c1	92.1 µM
CCCC[n+]1ccc2c3ccccc3n(CCCc3ccccc3)c2c1	45.5 µM
CCCCCC[n+]1ccc2c3ccccc3n(CCCc3ccccc3)c2c1	4.3 µM
CCCCCCCC[n+]1ccc2c3ccccc3n(CCCc3ccccc3)c2c1	4.7 µM
CCCCCCCCCC[n+]1ccc2c3ccccc3n(CCCc3ccccc3)c2c1	< 2 µM

Test system: not listed separately
Assay: Cytotoxicity against human ECA109 cells by MTT assay
Format: functional, cell-based
Conditions: ECa-109
Outline: as §1

Structure (SMILES)	IC50
CC(C)Cn1c2ccccc2c2cc[n+](Cc3ccccc3)cc21	35.7 µM
CCCCCCn1c2ccccc2c2cc[n+](Cc3ccccc3)cc21	13.9 µM
CCCCCCCCn1c2ccccc2c2cc[n+](Cc3ccccc3)cc21	5.1 µM
Fc1ccc(Cn2c3ccccc3c3cc[n+](Cc4ccccc4)cc32)cc1	35.4 µM
Clc1cccc(Cn2c3ccccc3c3cc[n+](Cc4ccccc4)cc32)c1	23.3 µM
C[n+]1ccc2c3ccccc3n(CCCc3ccccc3)c2c1	60 µM
CC[n+]1ccc2c3ccccc3n(CCCc3ccccc3)c2c1	55.5 µM
CCCC[n+]1ccc2c3ccccc3n(CCCc3ccccc3)c2c1	41.5 µM
CCCCCC[n+]1ccc2c3ccccc3n(CCCc3ccccc3)c2c1	2.5 µM
CCCCCCCC[n+]1ccc2c3ccccc3n(CCCc3ccccc3)c2c1	22.8 µM
CCCCCCCCCC[n+]1ccc2c3ccccc3n(CCCc3ccccc3)c2c1	23.2 µM

Test system: CWR22R
Assay: Cytotoxicity against human 22Rv1 cells by MTT assay
Format: functional, cell-based
Conditions: not given
Outline: as §1

Structure (SMILES)	IC50
CC(C)Cn1c2ccccc2c2cc[n+](Cc3ccccc3)cc21	9.6 µM
CCCCCCn1c2ccccc2c2cc[n+](Cc3ccccc3)cc21	< 2 µM
CCCCCCCCn1c2ccccc2c2cc[n+](Cc3ccccc3)cc21	2.9 µM
Fc1ccc(Cn2c3ccccc3c3cc[n+](Cc4ccccc4)cc32)cc1	3.5 µM
Clc1cccc(Cn2c3ccccc3c3cc[n+](Cc4ccccc4)cc32)c1	4.2 µM
C[n+]1ccc2c3ccccc3n(CCCc3ccccc3)c2c1	4.3 µM
CC[n+]1ccc2c3ccccc3n(CCCc3ccccc3)c2c1	2.5 µM
CCCC[n+]1ccc2c3ccccc3n(CCCc3ccccc3)c2c1	3.4 µM
CCCCCC[n+]1ccc2c3ccccc3n(CCCc3ccccc3)c2c1	2.2 µM
CCCCCCCC[n+]1ccc2c3ccccc3n(CCCc3ccccc3)c2c1	4.3 µM
CCCCCCCCCC[n+]1ccc2c3ccccc3n(CCCc3ccccc3)c2c1	6.9 µM

Test system: BGC-823
Assay: Cytotoxicity against human BGC823 cells by MTT assay
Format: functional, cell-based
Conditions: not given
Outline: as §1

Structure (SMILES)	IC50
CC(C)Cn1c2ccccc2c2cc[n+](Cc3ccccc3)cc21	60.7 µM
CCCCCCn1c2ccccc2c2cc[n+](Cc3ccccc3)cc21	5.2 µM
CCCCCCCCn1c2ccccc2c2cc[n+](Cc3ccccc3)cc21	2.5 µM
Fc1ccc(Cn2c3ccccc3c3cc[n+](Cc4ccccc4)cc32)cc1	6.3 µM
Clc1cccc(Cn2c3ccccc3c3cc[n+](Cc4ccccc4)cc32)c1	20.3 µM
C[n+]1ccc2c3ccccc3n(CCCc3ccccc3)c2c1	40.6 µM
CC[n+]1ccc2c3ccccc3n(CCCc3ccccc3)c2c1	88 µM
CCCC[n+]1ccc2c3ccccc3n(CCCc3ccccc3)c2c1	15.4 µM
CCCCCC[n+]1ccc2c3ccccc3n(CCCc3ccccc3)c2c1	2.3 µM
CCCCCCCC[n+]1ccc2c3ccccc3n(CCCc3ccccc3)c2c1	7.4 µM
CCCCCCCCCC[n+]1ccc2c3ccccc3n(CCCc3ccccc3)c2c1	57 µM

Test system: MCF7
Assay: Cytotoxicity against human MCF7 cells by MTT assay
Format: functional, cell-based
Conditions: not given
Outline: as §1

Structure (SMILES)	IC50
CC(C)Cn1c2ccccc2c2cc[n+](Cc3ccccc3)cc21	39.2 µM
CCCCCCn1c2ccccc2c2cc[n+](Cc3ccccc3)cc21	11.1 µM
CCCCCCCCn1c2ccccc2c2cc[n+](Cc3ccccc3)cc21	4.1 µM
Fc1ccc(Cn2c3ccccc3c3cc[n+](Cc4ccccc4)cc32)cc1	17.8 µM
Clc1cccc(Cn2c3ccccc3c3cc[n+](Cc4ccccc4)cc32)c1	20.3 µM
C[n+]1ccc2c3ccccc3n(CCCc3ccccc3)c2c1	75.6 µM
CC[n+]1ccc2c3ccccc3n(CCCc3ccccc3)c2c1	98.7 µM
CCCC[n+]1ccc2c3ccccc3n(CCCc3ccccc3)c2c1	38.7 µM
CCCCCC[n+]1ccc2c3ccccc3n(CCCc3ccccc3)c2c1	3.9 µM
CCCCCCCC[n+]1ccc2c3ccccc3n(CCCc3ccccc3)c2c1	2.9 µM
CCCCCCCCCC[n+]1ccc2c3ccccc3n(CCCc3ccccc3)c2c1	< 2 µM

Test system: HT-29
Assay: Cytotoxicity against human HT-29 cells by MTT assay
Format: functional, cell-based
Conditions: not given
Outline: as §1

Structure (SMILES)	IC50
CC(C)Cn1c2ccccc2c2cc[n+](Cc3ccccc3)cc21	87.7 µM
CCCCCCn1c2ccccc2c2cc[n+](Cc3ccccc3)cc21	16 µM
CCCCCCCCn1c2ccccc2c2cc[n+](Cc3ccccc3)cc21	10.9 µM
Fc1ccc(Cn2c3ccccc3c3cc[n+](Cc4ccccc4)cc32)cc1	28.9 µM
Clc1cccc(Cn2c3ccccc3c3cc[n+](Cc4ccccc4)cc32)c1	26.9 µM
C[n+]1ccc2c3ccccc3n(CCCc3ccccc3)c2c1	97.3 µM
CC[n+]1ccc2c3ccccc3n(CCCc3ccccc3)c2c1	54.2 µM
CCCC[n+]1ccc2c3ccccc3n(CCCc3ccccc3)c2c1	62.7 µM
CCCCCC[n+]1ccc2c3ccccc3n(CCCc3ccccc3)c2c1	2.3 µM
CCCCCCCC[n+]1ccc2c3ccccc3n(CCCc3ccccc3)c2c1	18.6 µM
CCCCCCCCCC[n+]1ccc2c3ccccc3n(CCCc3ccccc3)c2c1	31.3 µM
